Results from ChEMBL document CHEMBL1629492 (Eur J Med Chem, 2010).

Columns and labels:
[1] = biological target: T1, Alpha-1D adrenergic receptor (Rattus norvegicus, UniProt P23944); test: Antagonist activity at Alpha-1D adrenoceptor in Wistar rat thoracic aorta assessed as noradrenaline induced contractions after 30 mins
T1 sequence (P23944 whole entry): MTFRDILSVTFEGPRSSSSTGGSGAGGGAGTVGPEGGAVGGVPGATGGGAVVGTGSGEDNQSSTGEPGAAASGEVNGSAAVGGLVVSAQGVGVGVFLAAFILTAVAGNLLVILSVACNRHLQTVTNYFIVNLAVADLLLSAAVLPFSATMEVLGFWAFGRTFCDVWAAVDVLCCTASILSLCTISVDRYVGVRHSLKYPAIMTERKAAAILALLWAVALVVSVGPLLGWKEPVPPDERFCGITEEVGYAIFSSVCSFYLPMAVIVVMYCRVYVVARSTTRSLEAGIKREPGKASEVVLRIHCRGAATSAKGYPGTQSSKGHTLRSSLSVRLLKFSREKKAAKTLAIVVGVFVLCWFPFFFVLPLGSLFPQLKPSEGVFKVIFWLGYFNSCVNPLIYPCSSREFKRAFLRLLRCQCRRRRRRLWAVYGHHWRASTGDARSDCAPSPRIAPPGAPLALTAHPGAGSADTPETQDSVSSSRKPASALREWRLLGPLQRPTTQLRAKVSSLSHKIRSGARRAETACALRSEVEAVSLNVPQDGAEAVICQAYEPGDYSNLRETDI

[2] = biological target: T2, Alpha-1B adrenergic receptor (Homo sapiens, UniProt P35368); test: Displacement of [3H]prazosin from human Alpha-1B adrenoceptor expressed in CHO cells; type: cell-based
T2 sequence (P35368 whole entry): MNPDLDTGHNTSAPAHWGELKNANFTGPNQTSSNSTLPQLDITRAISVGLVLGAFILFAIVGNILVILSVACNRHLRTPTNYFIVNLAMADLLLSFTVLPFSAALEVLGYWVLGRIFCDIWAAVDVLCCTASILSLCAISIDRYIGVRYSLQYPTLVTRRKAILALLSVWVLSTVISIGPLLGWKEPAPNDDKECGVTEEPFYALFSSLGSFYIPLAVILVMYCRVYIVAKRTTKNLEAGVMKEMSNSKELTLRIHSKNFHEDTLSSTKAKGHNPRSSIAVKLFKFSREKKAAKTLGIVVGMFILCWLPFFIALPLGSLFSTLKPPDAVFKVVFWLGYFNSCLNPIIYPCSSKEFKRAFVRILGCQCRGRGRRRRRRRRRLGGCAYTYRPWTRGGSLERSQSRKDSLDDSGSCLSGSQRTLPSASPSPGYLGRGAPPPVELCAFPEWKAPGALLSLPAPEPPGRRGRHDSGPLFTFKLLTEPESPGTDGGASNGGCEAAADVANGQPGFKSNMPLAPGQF
Summary of the method: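 Membranes ([…], as printed) from CHO cells stably expressing the cloned human α1b subtype were incubated with 0.1–0.4 nM [³H]prazosin and competitor (1 pM up to the top concentration) in 50 mM Tris-HCl, pH 7.4, for 30 min at 25 °C. Non-specific binding was defined with phentolamine, and incubations ended by filtration. Ki was derived from IC50 by Cheng–Prusoff. Reported as pKi from 2–3 triplicate experiments.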

[3] = biological target: T3, Alpha-1B adrenergic receptor (Rattus norvegicus) (UniProt P15823); test: (§1) Antagonist activity at Alpha-1B adrenoceptor in Wistar rat spleen assessed as phenylephrine induced contractions after 30 mins; type: functional, tissue-based
T3 sequence (whole entry): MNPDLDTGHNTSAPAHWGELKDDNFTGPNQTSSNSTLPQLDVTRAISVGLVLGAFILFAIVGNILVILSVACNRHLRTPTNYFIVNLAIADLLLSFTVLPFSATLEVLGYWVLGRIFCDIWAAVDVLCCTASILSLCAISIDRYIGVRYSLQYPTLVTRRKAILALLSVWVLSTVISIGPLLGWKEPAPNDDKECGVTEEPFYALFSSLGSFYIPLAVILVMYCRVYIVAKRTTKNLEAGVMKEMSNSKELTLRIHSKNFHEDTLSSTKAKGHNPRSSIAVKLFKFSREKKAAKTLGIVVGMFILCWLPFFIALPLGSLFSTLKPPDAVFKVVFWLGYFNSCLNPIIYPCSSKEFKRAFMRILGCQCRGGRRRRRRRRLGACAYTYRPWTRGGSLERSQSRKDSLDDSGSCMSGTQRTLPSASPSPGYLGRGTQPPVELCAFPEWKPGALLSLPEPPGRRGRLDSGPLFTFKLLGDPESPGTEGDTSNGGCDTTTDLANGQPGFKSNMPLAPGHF
Summary of the method: (§2)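 Spleen strips from male Wistar rats (275–300 g) were set up in a 20 mL bath of physiological salt solution (pH 7.4, 37 °C, 95% O2/5% CO2) under 1 g tension and equilibrated 2 h. Two cumulative phenylephrine curves were run, each followed by 30 min washing, then 30 min incubation with vehicle or antagonist before a third curve. Values are Schild pA2, or pKB where slopes were nonparallel; 4–6 experiments.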

[4] = species: Rattus norvegicus; test: Selectivity ratio of Ki for alpha1D adrenoceptor in Wistar rat thoracic aorta to Ki for Alpha-1B adrenoceptor in Wistar rat spleen; type: tissue-based
[5] = species: Rattus norvegicus; test: Selectivity ratio of Ki for alpha1A adrenoceptor in Wistar rat vas deferens to Ki for Alpha-1B adrenoceptor in Wistar rat spleen; type: tissue-based
[6] = biological target: T4, Alpha-1B adrenergic receptor (Rattus norvegicus, UniProt P15823); test: as §1; type: functional, tissue-based; conditions: read-out: pA2 (converted); summary of the method: as §2
T4 sequence (P15823 whole entry): T3 sequence (whole entry)

[7] = biological target: T5, Alpha-1A adrenergic receptor (Rattus norvegicus) (UniProt P43140); test: Antagonist activity at alpha1A adrenoceptor in Wistar rat vas deferens assessed as noradrenaline induced contractions after 30 mins; type: functional, tissue-based
T5 sequence (whole entry): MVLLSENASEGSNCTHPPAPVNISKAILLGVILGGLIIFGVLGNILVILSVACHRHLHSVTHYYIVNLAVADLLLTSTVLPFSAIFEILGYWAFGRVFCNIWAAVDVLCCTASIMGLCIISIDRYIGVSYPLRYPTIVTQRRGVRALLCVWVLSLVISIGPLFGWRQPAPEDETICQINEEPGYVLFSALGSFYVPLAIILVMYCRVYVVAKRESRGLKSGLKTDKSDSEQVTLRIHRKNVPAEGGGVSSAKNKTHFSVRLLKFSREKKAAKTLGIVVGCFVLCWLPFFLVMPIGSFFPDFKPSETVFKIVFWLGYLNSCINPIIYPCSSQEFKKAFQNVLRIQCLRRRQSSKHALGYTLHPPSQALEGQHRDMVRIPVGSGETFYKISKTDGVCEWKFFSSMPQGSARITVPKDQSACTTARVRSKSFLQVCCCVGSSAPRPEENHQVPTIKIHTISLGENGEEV
Summary of the method: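 Prostatic portions (2 cm) of vas deferens from male Wistar rats (275–300 g) were held under 0.35 g tension in Tyrode solution at 37 °C with cocaine present. Tissues were equilibrated 45 min, primed twice with noradrenaline, then given a cumulative isotonic noradrenaline curve.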

[8] = biological target: T6, Alpha-1D adrenergic receptor (Rattus norvegicus) (UniProt P23944); conditions: Wistar, Thoracic aorta
T6 sequence (whole entry): T1 sequence (P23944 whole entry)

| SMILES | Kb [1] [nM] | Ki [2] [nM] | pKb [3] | Selectivity ratio [4] | Selectivity ratio [5] | Kb [6] [nM] | pKb [7] | pKb [8] |
| --- | --- | --- | --- | --- | --- | --- | --- | --- |
| COc1ccc(C[C@@H](C)NC[C@@H]2Oc3ccccc3O[C@@H]2C)cc1S(N)(=O)=O | 21.4 | 31.6 | 7.76 | 0.8 | 1 | – | – | – |
| COc1ccc(C[C@@H](C)NCCOc2ccccc2OCC(F)(F)F)cc1S(N)(=O)=O | 0.955 | 5.5 | – | 1 | 4 | 1.1 | – | – |
| COc1ccc(C[C@@H](C)NC[C@H]2Oc3ccccc3O[C@H]2C)cc1S(N)(=O)=O | 60.3 | 67.6 | – | 0.5 | 1 | 30.9 | – | – |
| COc1ccc(C[C@@H](C)NCCOc2ccccc2OC(C)C)cc1S(N)(=O)=O | 0.501 | 1.91 | 8.81 | 3 | 7 | – | 9.66 | – |
| COc1ccc(C[C@@H](C)NCCOc2ccccc2OCc2ccccc2)cc1S(N)(=O)=O | – | 2.09 | 8.57 | 4 | 12 | – | 9.66 | 9.2 |
